# Reference: ChEMBL document CHEMBL1136108, “Benzoxazinones as PPARgamma agonists. part 1: SAR of three aromatic regions” (Bioorg Med Chem Lett, 2003)
# Columns and labels:
# [1] = molecular target: T1, Peroxisome proliferator-activated receptor gamma (Homo sapiens) (UniProt P37231); experiment: PPAR gamma mediated aP2 gene induction in pooled human preadipocytes; assay type: functional, cell-based
# T1 sequence (whole entry): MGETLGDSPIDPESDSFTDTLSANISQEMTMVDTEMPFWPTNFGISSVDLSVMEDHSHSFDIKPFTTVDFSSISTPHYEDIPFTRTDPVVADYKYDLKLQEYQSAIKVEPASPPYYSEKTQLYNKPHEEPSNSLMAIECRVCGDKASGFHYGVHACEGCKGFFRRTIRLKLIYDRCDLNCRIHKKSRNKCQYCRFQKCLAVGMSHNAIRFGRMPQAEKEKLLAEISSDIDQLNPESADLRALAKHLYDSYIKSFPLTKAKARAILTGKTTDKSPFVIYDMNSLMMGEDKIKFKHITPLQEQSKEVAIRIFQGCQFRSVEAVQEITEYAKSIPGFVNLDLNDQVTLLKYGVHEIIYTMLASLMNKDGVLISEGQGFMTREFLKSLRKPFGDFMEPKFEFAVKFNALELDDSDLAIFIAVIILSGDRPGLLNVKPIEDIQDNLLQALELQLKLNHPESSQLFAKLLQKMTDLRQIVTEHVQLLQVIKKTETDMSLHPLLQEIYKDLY
# Outline: (§1)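 Pooled human preadipocytes treated with compound. Induction of the aP2 gene was quantified by a branched DNA technique. EC50 values are the mean of two experiments.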
# [2] = molecular target: T1, Peroxisome proliferator-activated receptor gamma (Homo sapiens); experiment: Agonist activity determined in peroxisome proliferator activated receptor gamma using PPAR gamma-Gal4 Luciferase cotransfection assay; assay type: functional
# Outline: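 HEK293 cells grown in DMEM/F-12 with 10% FBS and glutamine, co-transfected (DMRIE-C) with PPARg-Gal4 receptor and Gal4-luciferase reporter DNA. Next day, medium switched to 5% charcoal-treated FBS; after 6 h cells seeded and incubated overnight at 37°C. Compound exposure 24 h at 37°C, 5% CO2; luciferase read by Steady-Glo. Values are the mean of two experiments.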
# [3] = molecular target: T1, Peroxisome proliferator-activated receptor gamma (Homo sapiens); experiment: Functional potency was determined in pooled human preadipocytes by measurement of PPARg aP2 gene induction; assay type: cell-based; outline: as §1
# [4] = Half life period in human hepatic S9 fraction was determined; assay type: ADME, subcellular; conditions: liver S9 fraction
# [5] = Half life period in human liver microsome was determined; assay type: ADME; conditions: liver microsomes
# Rattus norvegicus [6] = experiment: Oral bioavailability after administration (30 mg/kg) in rat; good; assay type: ADME, organism-based; conditions: in vivo
# [7] = Half life period after administration (30 mg/kg) in rat; assay type: ADME, organism-based; conditions: in vivo
# Rattus norvegicus [8] = experiment: Area under curve (AUC0-24 h) after administration (30 mg/kg) in rat; assay type: ADME, organism-based; parameters: dose 30 mg/kg, time < 24 hr; conditions: in vivo
# Mus musculus = experiment: Decrease in plasma glucose in db/db mice after 5 days of 30 mg/kg oral administration; assay type: functional
Activity [2],Activity [3],Compound,also measured
> 5 µM,> 10 µM,O=C(O)c1ccccc1OCCC1Oc2ccccc2N(Cc2ccc(Cl)cc2)C1=O (stereo not drawn),
1.3 µM,2.1 µM,O=C(O)Cc1ccccc1OCCC1Oc2ccccc2N(Cc2ccc(Cl)cc2)C1=O (stereo not drawn),half-life [4]: > 50 min; half-life [5]: > 50 min; F (Rattus norvegicus [6]): Active; half-life [7]: 1200 min; AUC (Rattus norvegicus [8]): 308 µM·h; Glucose level (Mus musculus): 27%
1.8 µM,6 µM,COc1ccc2c(c1)N(Cc1ccc(Cl)cc1)C(=O)C(CCOc1ccccc1CC(=O)O)O2 (stereo not drawn),
2.1 µM,4.2 µM,Cc1ccc2c(c1)OC(CCOc1ccccc1CC(=O)O)C(=O)N2Cc1ccc(Cl)cc1 (stereo not drawn),
> 5 µM,> 10 µM,O=C(O)Cc1cccc(OCCC2Oc3ccccc3N(Cc3ccc(Cl)cc3)C2=O)c1 (stereo not drawn),
> 5 µM,> 10 µM,O=C(O)CCc1ccccc1OCCC1Oc2ccccc2N(Cc2ccc(Cl)cc2)C1=O (stereo not drawn),
> 5 µM,> 10 µM,O=C(O)Cc1ccccc1OCCC1Oc2cc3ccccc3cc2N(Cc2ccc(Cl)cc2)C1=O (stereo not drawn),
1.9 µM,2.4 µM,O=C(O)Cc1ccccc1OCCC1Oc2ccccc2N(Cc2cccc(Cl)c2)C1=O (stereo not drawn),Fold induction [1]: 6.2
> 5 µM,> 10 µM,O=C(O)Cc1cccc(OCCC2Oc3ccccc3N(Cc3cccc(Cl)c3)C2=O)c1 (stereo not drawn),Fold induction [1]: 5.5
> 5 µM,> 10 µM,O=C(O)Cc1ccccc1OCCC1Oc2cc(F)ccc2N(Cc2ccc(Cl)cc2)C1=O (stereo not drawn),

# Second part, the compound before the results:
Compound,Activity [2],Activity [3],also measured
O=C(O)CCc1ccc(OCCC2Oc3ccccc3N(Cc3cccc(Cl)c3)C2=O)cc1 (stereo not drawn),,,Fold induction [1]: 3.6
COc1ccc(CN2C(=O)C(CCOc3ccccc3CC(=O)O)Oc3ccccc32)cc1 (stereo not drawn),0.52 µM,5.4 µM,
CC(=O)c1ccc2c(c1)OC(CCOc1ccccc1CC(=O)O)C(=O)N2Cc1ccc(Cl)cc1 (stereo not drawn),1.8 µM,6.2 µM,
O=C(O)Cc1ccccc1OCCC1Oc2ccccc2N(Cc2ccc3c(c2)OCO3)C1=O (stereo not drawn),1.1 µM,4.4 µM,
CN(CCOc1ccc(CC2SC(=O)NC2=O)cc1)c1ccccn1 (stereo not drawn),,0.12 µM,
O=C(O)Cc1ccccc1OCCC1Oc2ccccc2N(Cc2ccc(Cl)c(Cl)c2)C1=O (stereo not drawn),0.96 µM,2.6 µM,
O=C(O)Cc1ccc(OCCC2Oc3ccccc3N(Cc3cccc(Cl)c3)C2=O)cc1 (stereo not drawn),,,Fold induction [1]: 3.2
O=C(O)Cc1ccccc1OCCC1Oc2ccccc2N(Cc2ccccc2)C1=O (stereo not drawn),> 5 µM,4.6 µM,
O=C(O)Cc1ccccc1OCCC1Oc2ccc(C(=O)O)cc2N(Cc2ccc(Cl)cc2)C1=O (stereo not drawn),> 5 µM,> 10 µM,
O=C(O)Cc1ccccc1OCCC1Oc2ccccc2N(c2ccc(Cl)c(Cl)c2)C1=O (stereo not drawn),0.57 µM,5.9 µM,
O=C(O)Cc1ccccc1OCCC1Oc2ccccc2N(Cc2ccc(C(F)(F)F)cc2)C1=O (stereo not drawn),0.5 µM,0.51 µM,
O=C(O)Cc1ccccc1OCCC1Oc2ccccc2N(Cc2ccc(F)cc2)C1=O (stereo not drawn),1.1 µM,3.2 µM,
O=C(O)CCc1cccc(OCCC2Oc3ccccc3N(Cc3cccc(Cl)c3)C2=O)c1 (stereo not drawn),,,Fold induction [1]: 5.6
O=C(O)Cc1ccccc1OCCC1CN(Cc2ccc(Cl)c(Cl)c2)c2ccccc2O1 (stereo not drawn),> 5 µM,> 10 µM,
O=C(O)Cc1ccccc1OCCC1Oc2ccccc2N(Cc2ccc(F)c(F)c2)C1=O (stereo not drawn),0.59 µM,1.3 µM,
O=C(O)Cc1ccccc1OCCC1Oc2ccccc2N(CCc2ccc(Cl)c(Cl)c2)C1=O (stereo not drawn),> 5 µM,> 10 µM,
Cc1ccc(CN2C(=O)C(CCOc3ccccc3CC(=O)O)Oc3ccccc32)cc1 (stereo not drawn),2 µM,5 µM,
